Reference: ChEMBL document CHEMBL1914331, “N-O chemistry for antibiotics: discovery of N-alkyl-N-(pyridin-2-yl)hydroxylamine scaffolds as selective antibacterial agents using nitroso Diels-Alder and ene chemistry” (J Med Chem, 2011)
Converted amounts (≈) assume the structure as drawn.

What was measured:
HeLa = assay: Cytotoxicity against human HeLa cells; format: cell-based
Pseudomonas aeruginosa [1] = assay: Antimicrobial activity against Pseudomonas aeruginosa 799/61 after 24 hrs by Kirby-Bauer agar diffusion assay; format: functional
Summary of the method: (§1)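 Modified Kirby-Bauer well diffusion. Overnight LB cultures (18–24 h) were standardized in 0.9% saline to 0.5 McFarland and mixed into melted MHII agar at 47–50 °C, giving ~5×10³ CFU/mL. 9 mm wells received 50 µL of 2.0 mM compound in 10:1 MeOH:DMSO. Plates were incubated 24 h at 37 °C, then growth-inhibition zone diameter was measured (mm) by caliper.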

Enterococcus faecalis [2] = assay: Antimicrobial activity against Enterococcus faecalis ATCC 49532 assessed after 18 hrs by broth microdilution method; format: functional; settings: ATCC 49532, 18 h
Summary of the method: (§2)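 CLSI broth microdilution in cation-adjusted MHII broth. 20 mM DMSO stocks were diluted to 512 µM, then serially 2-fold, giving final 128–0.0625 µM with 5×10⁵ CFU/mL inoculum. Incubated 18 h at 37 °C. MIC90 was the lowest concentration giving 90% inhibition by visual turbidity versus DMSO wells. Run in triplicate.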

[3] = system: Sporobolomyces salmonicolor; assay: Antimicrobial activity against Sporidiobolus salmonicolor 549 after 24 hrs by Kirby-Bauer agar diffusion assay; format: functional; summary of the method: as §1
Escherichia coli [4] = assay: Antimicrobial activity against Escherichia coli DC2 after 24 hrs by Kirby-Bauer agar diffusion assay; format: functional; summary of the method: as §1
Staphylococcus aureus [5] = assay: Antimicrobial activity against methicillin-resistant Staphylococcus aureus 134/94 after 24 hrs by Kirby-Bauer agar diffusion assay; format: functional
Summary of the method: (§3)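 Overnight LB cultures (18–24 h) adjusted to a 0.5 McFarland standard (1.5×10^6 CFU/mL in 0.9% saline), then 0.1 mL mixed into 34 mL molten MHII agar at 47–50 °C (~5×10^3 CFU/mL). 50 µL of 2.0 mM compound in 10:1 MeOH:DMSO placed in 9 mm wells. Incubated at 37 °C for 24 h; inhibition zone diameter (mm) measured by caliper.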

Micrococcus luteus [6] = assay: Antimicrobial activity against Micrococcus luteus ATCC 10240 assessed after 18 hrs by broth microdilution method; format: functional; settings: ATCC 10240, 18 h; summary of the method: as §2
Mycolicibacterium vaccae = assay: Antimicrobial activity against Mycobacterium vaccae IMET 10670 after 24 hrs by Kirby-Bauer agar diffusion assay; format: functional; summary of the method: as §1
Escherichia coli [7] = assay: Antimicrobial activity against Escherichia coli DC0 after 24 hrs by Kirby-Bauer agar diffusion assay; format: functional; summary of the method: as §1
Micrococcus luteus [8] = assay: Antimicrobial activity against Micrococcus luteus ATCC 10240 after 24 hrs by Kirby-Bauer agar diffusion assay; format: functional; summary of the method: as §1
MCF7 = assay: Cytotoxicity against human MCF7 cells; format: cell-based
Enterococcus faecalis [9] = assay: Antimicrobial activity against vancomycin-resistant Enterococcus faecalis 1528 after 24 hrs by Kirby-Bauer agar diffusion assay; format: functional; summary of the method: as §3
Enterococcus faecalis [10] = assay: Antimicrobial activity against Enterococcus faecalis ATCC 49532 after 24 hrs by Kirby-Bauer agar diffusion assay; format: functional; summary of the method: as §1
PC-3 = assay: Cytotoxicity against human PC3 cells; format: cell-based
Staphylococcus aureus [11] = assay: Antimicrobial activity against Staphylococcus aureus SG511 assessed after 18 hrs by broth microdilution method; format: functional; settings: SG511, 18 h; summary of the method: as §2
Pseudomonas aeruginosa [12] = assay: Antimicrobial activity against Pseudomonas aeruginosa 799/WT after 24 hrs by Kirby-Bauer agar diffusion assay; format: functional; summary of the method: as §1
Bacillus subtilis = assay: Antimicrobial activity against Bacillus subtilis ATCC 6633 after 24 hrs by Kirby-Bauer agar diffusion assay; format: functional; summary of the method: as §1
Staphylococcus aureus [13] = assay: Antimicrobial activity against Staphylococcus aureus SG511 after 24 hrs by Kirby-Bauer agar diffusion assay; format: functional; summary of the method: as §1

| SMILES | Activity (HeLa) | diameter of the inhibition zone (DIZ) (Pseudomonas aeruginosa [1]) | MIC90 (Enterococcus faecalis [2]) | diameter of the inhibition zone (DIZ) [3] | diameter of the inhibition zone (DIZ) (Escherichia coli [4]) | diameter of the inhibition zone (DIZ) (Staphylococcus aureus [5]) | MIC90 (Micrococcus luteus [6]) | diameter of the inhibition zone (DIZ) (Mycolicibacterium vaccae) | diameter of the inhibition zone (DIZ) (Escherichia coli [7]) | diameter of the inhibition zone (DIZ) (Micrococcus luteus [8]) | Activity (MCF7) | diameter of the inhibition zone (DIZ) (Enterococcus faecalis [9]) | diameter of the inhibition zone (DIZ) (Enterococcus faecalis [10]) | Activity (PC-3) | MIC90 (Staphylococcus aureus [11]) | diameter of the inhibition zone (DIZ) (Pseudomonas aeruginosa [12]) | diameter of the inhibition zone (DIZ) (Bacillus subtilis) | diameter of the inhibition zone (DIZ) (Staphylococcus aureus [13]) |
| --- | --- | --- | --- | --- | --- | --- | --- | --- | --- | --- | --- | --- | --- | --- | --- | --- | --- | --- |
| CO[C@@H]1C=C[C@@H](N(O)c2ccc(Br)cn2)CC1 (racemic) | Non-toxic | <=10 mm | > 128 µM | <=10 mm | <=10 mm | 11 mm | 4 µM (≈ 1.2 µg/mL) | 11 mm | <=10 mm | 34 mm | Non-toxic | 16 mm | 16 mm | Non-toxic | > 128 µM | <=10 mm | <=10 mm | 12 mm |
| C=C(CN(O)c1ccccn1)c1ccccc1 | Non-toxic | – | > 128 µM | – | – | – | 64 µM (≈ 14.5 µg/mL) | – | – | 20 mm | Non-toxic | – | 18 mm | Non-toxic | 32 µM (≈ 7.24 µg/mL) | – | – | 19 mm |
| C=C(C)C(C)(C)N(O)c1ccccn1 | Non-toxic | – | > 128 µM | – | – | – | 4 µM (≈ 0.769 µg/mL) | – | – | 33 mm | Non-toxic | – | 18 mm | Non-toxic | 128 µM (≈ 24.6 µg/mL) | – | – | 15 mm |
| ON(Cc1ccccc1)c1cccnc1 | Non-toxic | – | > 128 µM | – | – | – | ≥ 128 µM | – | – | 15 mm | Non-toxic | – | 0 mm | Non-toxic | > 128 µM | – | – | 16 mm |
| ON(Cc1ccccc1)Cc1ccccn1 | Non-toxic | – | > 128 µM | – | – | – | > 128 µM | – | – | 0 mm | Non-toxic | – | 0 mm | Non-toxic | > 128 µM | – | – | 0 mm |
| C=C(C)C(C)N(O)c1cccc(CC)n1 (racemic) | Non-toxic | – | > 128 µM | – | – | – | 2 µM (≈ 0.413 µg/mL) | – | – | 52 mm | Non-toxic | – | 22 mm | Non-toxic | > 128 µM | – | – | 11 mm |
| ON(Cc1ccc(OC(F)(F)F)cc1)c1ccccn1 | Non-toxic | – | > 128 µM | – | – | – | 128 µM (≈ 36.4 µg/mL) | – | – | 17 mm | Non-toxic | – | 15 mm | Non-toxic | > 128 µM | – | – | 14 mm |
| ON(CCc1ccccc1)c1ccccn1 | Non-toxic | – | > 128 µM | – | – | – | 128 µM (≈ 27.4 µg/mL) | – | – | 16 mm | Non-toxic | – | 15 mm | Non-toxic | > 128 µM | – | – | 0 mm |
| C=C(C)C(C)N(O)c1ccc(I)cn1 (racemic) | Non-toxic | – | > 128 µM | – | – | – | 2 µM (≈ 0.608 µg/mL) | – | – | 38 mm | Non-toxic | – | 19 mm | Non-toxic | > 128 µM | – | – | 12 mm |
